Cl transport mod: KCC2 cotransporter modulators, thallium flux, primary screen, cell-based, HEK293 KCC2, FluoZin-2 fluorescence, MLSMR | Solute carrier family 12 member 5 (Homo sapiens), Q9H2X9 | AID 1456, 2008 | B-score of Tl+ flux slope (higher = more flux/activation; lower = inhibition) at 10 µM | KCC2 cells, thallium flux FluoZin-2 fluorescence | 190,000 tested, 2.2% active;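 active means thallium flux slope and its plate-corrected score both differing from the plate sample mean at a set confidence after two filtering rounds, in either direction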;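 further: slope of fluorescence scaled to starting intensity during 10 to 20 s after thallium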
PMI act: activators of human PMI, primary screen, biochemical, fluorescence intensity, near-Km mannose 6-phosphate | purified human PMI, coupled resazurin fluorescence, 20 min; active compounds read high; 1 = vehicle control, 0 substrate-free wells | activation factor at 20 µM | 190,000 tested, 0.005% active | AID 1214, 2008;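 active means activation factor of 2 or more at 20 µM, relative to plate controls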
PMI act hi M6P: human PMI activators, high substrate, primary screen, biochemical, fluorescence intensity, near-saturating mannose 6-phosphate. coupled PMI enzyme assay, resazurin fluorescence, 20 min; active compounds read high; 1 = untreated enzyme, 0 = substrate-free blank. activation factor at 20 µM. 190,000 tested, 0.34% active;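 active means activation factor of 2 or more at 20 µM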
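Test system: human phosphomannose isomerase with PGI, G6PDH, diaphorase coupling enzymes; Amount: PMI at 15 ng/mL final; Reagent: Mannose-6-phosphate 1.0 mM (near-saturating) plus 0.22 mM NADP+; Timing: 20 min, room temperature; Technique: resorufin fluorescence at Ex 544/Em 590 nm; Dosing: 20 µM single dose.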
ABCB1 inh: ABCB1 efflux pump inhibitors, primary screen, cell-based, multiplex, flow cytometry, ABCG2 counter-screen. 190,000 tested, 0.067% active. CCRF-Adr cells, JC-1 efflux. inhibition, % at 6.6 µM. ATP-dependent translocase ABCB1 (Homo sapiens), P08183. AID 1326, 2008; in the data active means inhibition above about 40%;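 further: 0% = vehicle and 100% = reference inhibitor; higher value means more JC-1 retained so stronger ABCB1 efflux block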
ROMK mod: ROMK potassium channel modulators, primary screen, cell-based, thallium flux, MLSMR library; ATP-sensitive inward rectifier potassium channel 1 (Homo sapiens), P48048; Tet-inducible ROMK, thallium flux fluorescence; actives lie on both sides; B-score at 10 µM; 130,000 tested, 2% active;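 active means signal ratio slope over the read window, or its plate-corrected B-score, at least 3 SD from the plate mean, either direction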;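 further: B-score of the F/F0 ratio slope over 7 to 12 s after thallium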
ABCG2 block: ABCG2 efflux pump inhibitors, primary screen, multiplex with ABCB1, IgMXP3 cells, flow cytometry; JC-1 efflux; inhibition, % at 6.6 µM; 190,000 tested, 0.1% active; AID 1325, 2008;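 active means inhibition above 80%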;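 further: 0% = DMSO and 100% = nicardipine control wells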
Target sequence (Q9UNQ0 whole entry, looked up): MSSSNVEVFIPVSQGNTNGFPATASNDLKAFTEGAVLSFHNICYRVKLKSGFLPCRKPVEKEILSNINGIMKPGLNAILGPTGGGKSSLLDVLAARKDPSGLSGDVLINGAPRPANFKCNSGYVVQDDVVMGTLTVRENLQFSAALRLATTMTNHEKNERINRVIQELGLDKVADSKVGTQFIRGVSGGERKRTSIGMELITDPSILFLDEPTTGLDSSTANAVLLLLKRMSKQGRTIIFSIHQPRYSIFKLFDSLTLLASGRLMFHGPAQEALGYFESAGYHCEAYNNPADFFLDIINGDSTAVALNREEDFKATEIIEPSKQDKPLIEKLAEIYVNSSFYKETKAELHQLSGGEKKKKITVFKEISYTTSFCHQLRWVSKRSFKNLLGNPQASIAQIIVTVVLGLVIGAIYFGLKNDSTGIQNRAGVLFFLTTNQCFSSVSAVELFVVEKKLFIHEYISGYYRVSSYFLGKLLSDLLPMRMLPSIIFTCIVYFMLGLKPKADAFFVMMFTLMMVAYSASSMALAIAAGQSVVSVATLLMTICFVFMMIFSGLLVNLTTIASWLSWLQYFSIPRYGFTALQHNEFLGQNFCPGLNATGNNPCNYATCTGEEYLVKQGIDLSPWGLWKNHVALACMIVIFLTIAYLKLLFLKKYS
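Assay system – ABCG2 IgMXP3 and barcoded ABCB1 CCRF-Adr cell mix · Input – 3 million cells/mL in well · Reagent – JC-1 fluorescent substrate · Compound – single test compound dose, 6.6 µM final · Timing – 10 min exposure at 25 °C with rotation, no wash · Detection – flow cytometry of retained JC-1 fluorescence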
ROMK retest: ROMK channel modulator hit retest, confirmation, cell-based, thallium flux, duplicate, resupplied hits; shares compounds with ROMK mod; fluorescence ratio; active compounds read low; normalized thallium flux (F/F0 slope) at 10 µM; 3,000 tested, 54% active;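 active means Flux at 10 µM at least 3 SD below or above vehicle control mean in one or both replicates; inconclusive means no clear call, values can overlap the other calls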
Starred values were filed as active, the others as inactive; u = inconclusive; x = not tested or not shown. This is a sample that favours compounds with a hit; in the whole collection about 3.3% have one here.

SMILES	Cl transport mod	PMI act	PMI act hi M6P	ABCB1 inh	ROMK mod	ABCG2 block	ROMK retest
COc1ccc(-n2nc(C#N)c(Cl)cc2=O)cc1	-1.4	1	0.9	1	-2.8*	3	0.052*
O=S(=O)(Nc1cccc(-c2cn3cccnc3n2)c1)c1ccc(-c2ccccc2)cc1	-1.8	0.9	1	0	x	-1	0.073
COC(=O)[C@H](Cc1ccccc1)NC(=O)O[C@@H]1C(=O)c2cc(Br)ccc2O[C@H]1c1cccc(OC)c1	0.04	0.9	0.9	2	-0.33	11	x
N#C/C(=C\c1ccc(Cl)cc1)c1n[nH]c(Cn2cncn2)n1	0.91	0.9	1	0	-4.1*	2	0.047*
CCN(CC)CC(O)COc1ccccc1C(=O)CCc1ccccc1 (configuration not stated)	x	1	1	x	-0.9	x	x
COc1ccc(OC)c(CN2CCN(Cc3cccc4ccccc34)CC2)c1	0.059	0.9	0.9	5	-3.9*	3	0.05*
COc1cccc(/C(O)=C/c2nc3ccc(C(=O)NCCc4ccc(Cl)cc4)cc3[nH]c2=O)c1	-1.5	0.9	1	-2	x	-7	x
Cc1nc(-c2ccc(S(=O)(=O)NCc3ccccn3)s2)cs1	0.0078	x	x	x	1.9	x	x
O=c1c(Cc2ccccc2)c(O)ccn1C1CCCCCCC1	1.7	0.9	0.9	0	-0.29	12	x
CCN(CC)C(=O)CSC(=Nc1ccccc1F)NC#N	0.17	1	1	1	-0.93	7	x
CCC/C(C)=N/NC(=O)c1ccccc1O	0.11	1.1	1	0	x	2	x
CCN1C(=O)c2cccc3c(S(=O)(=O)Nc4ccccc4OC)ccc1c23	-1.6	0.9	0.9	5	x	22	0.062*
COc1ccc(NC(=O)c2cccc([N+](=O)[O-])c2)cc1	1.2	1	1	1	0.17	13	x
CCOc1cc(/C=N/N=C(N)N)ccc1OCc1ccc(Cl)cc1	0.12	1.1	1.2	1	-3.9*	31	0.053*
COCC1CCCN(Cc2nc(Cc3ccccc3)no2)C1 (configuration not stated)	-0.28	1	1	0	0.57*	1	0.078
O=P(c1ccccc1)(c1ccccc1)C(O)c1ccco1 (configuration not stated)	1.2	1	1	1	2.2*	1	0.084
O=C(C1CCN(Cc2ccc(F)cc2)CC1)N(CCc1ccccc1)Cc1ccccc1	-1.1	0.9	1	1	-3.5*	2	0.046*
CCCCNC(=O)/C(C#N)=C/c1cccnc1	1.5	0.9	1	0	-3.3*	27	0.05*
COc1ccc(Cl)cc1NC(=S)N(CCCN1CCOCC1)Cc1cn(C)c2ccccc12	0.75	0.8	0.9	2	-3.9*	4	0.078
CCc1cc(OCCCCNCc2ccccc2)ccc1Cl	0.24	1.1	1.1	1	-3.6*	2	0.054*
COc1ccccc1/C=N/NC(=O)CCn1cnc2ccccc21	-1.5	0.9	1	1	x	16	x
CCCn1c(=S)[nH]c2cc(C(=O)N3CCCC(C(=O)OCC)C3)ccc2c1=O (configuration not stated)	x	1	1	0	-3.2*	2	0.06*
O=C(c1cccc(Cl)c1)N1CCC(=O)N(C(COCc2ccccc2)Cc2ccccc2)CC1 (configuration not stated)	-1.6	1	1	5	-3	5	x
COc1cc(OC)cc(C(=O)NNC(=S)NCc2ccco2)c1	-0.1	1.1	1.1	0	1.2	6	x
O=c1[nH]c(CN2CCN(c3ccc([N+](=O)[O-])cc3)CC2)nc2ccsc12	0.39	1	1	1	-3.5*	5	0.059*
SMILES	Cl transport mod	PMI act	PMI act hi M6P	ABCB1 inh	ROMK mod	ABCG2 block	ROMK retest
CCOc1nc2ccccc2cc1C=O	-0.044	0.9	0.9	1	5.3*	1	0.12*
CCOC(=O)/C(=N\O)C1=NC(C)(C)Cc2ccccc21	0.56	1	1.1	x	-1.5	-2	x
N#C/C(=N\Nc1cccc(C(F)(F)F)c1)C(=O)c1ccsc1	-4.3	x	x	x	x	x	x
O=C(NC(CSSCC(NC(=O)c1ccccc1)C(=O)O)C(=O)O)c1ccccc1 (configuration not stated)	-0.11	0.9	1.1	0	x	4	x
C1CCc2c(nc3nnnn3c2NC2CCCC2)C1	-0.91	1	1	0	x	3	x
CCCCOc1ccccc1C1CC(=O)NC2=C1C(=O)CCC2 (configuration not stated)	0.44	1	1	0	4.7*	0	0.089
CCOC(=O)N1CCN(C(=O)c2ccc3c(=O)n(CCC4=CCCCC4)c(=S)[nH]c3c2)CC1	x	1	1	1	-0.028	2	x
CCOc1ccc(C(=O)NCCc2ccc3c(c2)OCCO3)cc1	-1.1	0.9	0.9	0	-0.81	7	x
Cn1c(=O)cc(OCC(=O)NCc2cccs2)c2ccccc21	0.21	1.1	1.1	0	x	8	x
O=S1CCCSC1c1cccnc1 (configuration not stated)	0.98	0.9	0.9	0	0.057	6	0.076
Cc1cccc(Oc2ccc(NC(=O)c3ccccc3C(=O)O)cc2)c1C	-0.69	1	0.8	-1	1.6*	0	0.076
O=C(Cc1c(Sc2ccccc2)c2ccccc2n1Cc1ccccc1)NCCO	-0.057	0.9	0.9	1	0.5	1	x
COC(=O)/C=C1\SC(=NC(=O)c2cccc(Cl)c2)NC1=O	1.6	0.9	1	0	x	0	0.052*
COc1ccc(N=Cc2sc(O)c3ccccc23)cc1	x	0.9	0.9	1	x	4	x
COc1ccc(NCC(=O)N/N=C2\CCCC(C)C2)cc1 (configuration not stated)	1.1	1	0.8	20	2.1*	x	0.077

Screening results from PubChem.
